Source: ChEMBL document CHEMBL4251709, “Synthesis, Biological Investigation, and Structural Revision of Sielboldianin A” (J Nat Prod, 2018)

Columns and labels:
HepG2 [1] = test: Antioxidant activity in human HepG2 cells assessed as inhibition of ABAP-induced peroxyl radical generation incubated for 60 mins measured for 60 mins by DCFH-DA probe based fluorescence assay; format: functional, cell-based; conditions: HepG2, 1 h
In short: (§1)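 HepG2 cells grown in MEM Earle's with gentamycin, L-alanyl-L-glutamine, nonessential amino acids, sodium pyruvate and 10% FBS at 37 °C, 5% CO2. 80 000 cells per well were seeded 24 h ahead, ~50% confluent at testing. Sesquiterpenoids were dissolved in DMSO, giving 1% DMSO final in all wells including controls. IC50 from dose–response Hill-slope fit, three experiments, mean ± SD.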

HepG2 [2] = test: Antioxidant activity in human HepG2 cells assessed as inhibition of cumene hydroperoxide-mediated lipid peroxidation incubated for 60 mins followed by cumOOH addition for 60 mins measured for 60 mins by C11-BODIPY probe based fluorescence assay; format: functional, cell-based; conditions: HepG2, 1 h; in short: as §1
K562 = test: Cytotoxicity against human K562 cells assessed as inhibition of cell growth after 5 days by MTT assay; format: cell-based; conditions: K562, 120 h
In short: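 K562 cells kept in antibiotic-free RPMI with 2-mercaptoethanol (2 μM), L-glutamine (2 mM) and 10% FCS. 100 μL of cells at 40 000 cells/mL were mixed with 100 μL of serially diluted compound (DMSO stock) in medium, with a drug-free control. Incubation 5 days, 37 °C, 5% CO2. MTT (3 mg/mL) for 3 h, formazan taken up in DMSO, read at 540 and 690 nm. IC50 as % of control growth, three experiments.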

Row | Compound | IC50 (HepG2 [1]) [µM] | IC50 (HepG2 [2]) [µM] | IC50 (K562) [µM]
1 | CC(C)=CCC[C@](C)(O)c1ccc(C)cc1 | > 100 | > 100 | > 50
2 | Cc1ccc([C@]2(C)CC[C@@H](C(C)(C)O)O2)cc1O | 18 | 31 | > 50
3 | Cc1ccc([C@]2(C)CC[C@@H](C(C)(C)O)O2)cc1 | > 100 | > 100 | > 50
4 | O=c1c(O)c(-c2ccc(O)c(O)c2)oc2cc(O)cc(O)c12 [QUERCETIN] | 65 | 12 | 2.5
